How the values were obtained:
[1] = melting temperature; fluorescence melt of hairpins on a sequencing array, two-state fit, raised by 9.35 °C to match UV melts; details: sodium 0.088 M
In short: (§1)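 Folding enthalpy and melting temperature were estimated with bootstrapped two-state fits and combined across four replicates by inverse-variance weighting, with fitted temperatures raised by 9.35 °C to match UV melts. The data were Cy3 fluorescence of library hairpins, with annealed Cy3 and quencher oligos, on a sequenced MiSeq flow cell in 50 mM Na-HEPES pH 8.0, 25 mM NaCl, imaged in 2.5 °C steps up to 60 °C and normalised to pre-quench Cy3 and control constructs.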

[2] = folding enthalpy; higher = less favourable; fluorescence melt of hairpins on a sequencing array, two-state fit; details: sodium 0.088 M
In short: as §1

Sequence | Tm [1] [°C] | folding enthalpy [2] [kcal/mol]
GCTAGTGGAAACACTAAC (.(((((....))))).) | 32.5 | -15.2
GGCCAAGGAAACTCAGCC (((..((....))..))) | 30.2 | -11.7
GTCAGTGGAAACGCTGAC (((((.(....).))))) | 54.2 | -40.5
GATCACTTCAGTGATC ((((((....)))))) | 63.9 | -46.6
CGTGCGGAAACGCCCACG ((((((....)))..))) | 38.2 | -22.4
GTCTACGGAAACGTGGAC (((.(((....))).))) | 53.1 | -39.8
GGCTATCCGAAAGGAGCC (((..(((....)))))) | 47.1 | -27.3
GACAACACGAAAGTGGTC (((..(((....)))))) | 39.8 | -16
GATCTTCGGGAAGATC ((((((....)))))) | 49.5 | -36.2
GTCCACCGAAAGGTGAC (((.(((....)))))) | 46.1 | -12.5
GAAAGCGGAAACGCCTTC (((.(((....))).))) | 34.1 | -18.4
GATGTGGGAAACCATGTC ((..(((....)))..)) | 34.9 | -32.6
GCTAAGGGAAACCTTGGC ((.((((....)))).)) | 47.6 | -29.4
GATCTCAGCCGAGATC ((((((....)))))) | 52.6 | -39.6
GATCCGGGATCGGATC ((((((....)))))) | 61.9 | -40.1
GTGAGAGGAAACTCTTGC (..((((....))))..) | 29.4 | -20.3
GATGGCGAAAGCCGATC ((((((....))).))) | 47.6 | -15.4
GGGAGCGAAAGCTCACCC ((((((....)))..))) | 57.2 | -11.2
GTCACCGAAAGGTAAGAC ((((((....)))..))) | 39 | -19.6
ACGTGGAAACACGT (((((....))))) | 55.5 | -22
GCCGTGCGAAAGCCCAGC ((.(.((....)).).)) | 29.4 | -10.3
GTGACAGGAAACTGTCAC (((((((....))))))) | 65.2 | -42.1
GCGGAGCGAAAGCGTCGC (((..((....))..))) | 67 | -26.6

Sequence | Tm [1] [°C] | folding enthalpy [2] [kcal/mol]
GATCACAGTTGTGATC ((((((....)))))) | 60.4 | -35.7
GTACCCGAAAGGGATAC ((((((....))).))) | 47 | -15.3
GCTTGTTCGAAAGAAAGC (((..(((....)))))) | 26.5 | -16.2
GCTTTGCGAAAGCAATGC ((.((((....)))).)) | 60.9 | -27.5
GGCTTGCCGAAAGGCGCC (((..(((....)))))) | 55.8 | -14
GCGATGGGTCGC ((((....)))) | 54.4 | -23.4
GGAAACGGAAACGTTTTC (.(((((....))))).) | 46.8 | -28.3
GGATTTCGAAAGAAGTCC (((.(((....))).))) | 49.3 | -36.2
GGCGGACCGAAAGGTGCC (((..(((....)))))) | 55.1 | -19.9
CCACTGAAAAGTGG (((((....))))) | 54.5 | -25.3
GATCCGACGCCGGATC ((((((....)))))) | 56.7 | -36.7
GGCCACGGAAACGTGACC ((.((((....)))).)) | 54.1 | -37.9
GGGTTGGGAAACCAACTC (.(((((....))))).) | 49.7 | -21.9
GTCGCCGAAAGGCTGAC ((((((....))).))) | 57.1 | -17.8
GTTCGCTCGAAAGAGAAC (((..(((....)))))) | 37.5 | -19.8
GCACGCGAAAGCGGCTGC ((((((....)))..))) | 65.4 | -14.7
GCCCACGAAAGTGAAGGC ((((((....)))..))) | 52.1 | -28.2
CGCAGCGGAAACGCAGCG (((.(((....))).))) | 68.5 | -29.9
GCCCTGCGAAAGCCGAGC ((.(.((....)).).)) | 34.5 | -11
GATCCCTTAGGGATC ((((((...)))))) | 66.1 | -38.3
GCGGGTGGAAACACCTGC ((.((((....)))).)) | 59.1 | -37.5
GGGGACGAAAGTCATCCC ((((((....)))..))) | 45.6 | -12.6
GCGGAGCACCGC ((((....)))) | 61.6 | -11.2

Sequence | Tm [1] [°C] | folding enthalpy [2] [kcal/mol]
GCGATGTCGAAAGACCGC (((..(((....)))))) | 51 | -29.5
CGTCTCGGAAACGATACG (((.(((....))).))) | 42.9 | -38
GATCGTAAGCACGATC ((((((....)))))) | 53.9 | -36.4
GACGGCACGAAAGTGGTC (((..(((....)))))) | 34.5 | -14.6
GAATACGCGAAAGCGTTC (((..(((....)))))) | 26.7 | -7.08
GATCTCACGGGAGATC ((((((....)))))) | 51.7 | -39.3
GATCAACTAATTGATC ((((((....)))))) | 40.8 | -28.4
GAACCCCCGAAAGGGTTC (((..(((....)))))) | 55 | -24
GTAACGGGAAACCATTAC ((((.((....)).)))) | 28.4 | -11.8
GTAGGTGGAAACGTCTAC ((((..(....)..)))) | 28.8 | -16.8
GATCCTCGAAGGATC ((((((...)))))) | 50.1 | -26.7
GAGCTAGGAAACTAGCTC (((((((....))))))) | 62.4 | -37.9
GTAGGTGGAAACACTTGC (.(.(((....))).).) | 31.7 | -14.3
GACATGAAAATGTC (((((....))))) | 50.4 | -24
GGGGTTGGAAACAATCCC (((.(((....))).))) | 52.5 | -42.4
GATCCGGTCACGGATC ((((((....)))))) | 69.3 | -34.7
GAGCGAGGAAACTCGCCC (.(((((....))))).) | 53.6 | -7.21
GTAATTGGAAACAGTTAC ((((.((....)).)))) | 35.9 | -21.2
GTGTTTGAAAAAACAC ((((((....)))))) | 52.9 | -38.4
GAAGGACCGAAAGGTTTC (((..(((....)))))) | 24 | -10.4
GTCTCAGGAAACTGGGAC (((.(((....))).))) | 49.8 | -35.6
GGCATCGAAAGATTGCC ((((((....))).))) | 52.7 | -31.1
GTCACCCCGAAAGGGGAC (((..(((....)))))) | 41.4 | -10.1

Sequence | Tm [1] [°C] | folding enthalpy [2] [kcal/mol]
GGAATTCGAAAGAAGTCC (((.(((....))).))) | 49.2 | -37.5
GTGCAGTCGAAAGACCAC (((..(((....)))))) | 38.7 | -16.4
GATCCGCACCGGATC ((((((...)))))) | 57.1 | -29.4
GCGTCGCGAAAGCACCGC (((..((....))..))) | 53.9 | -20.8
GATGGGAAACCATC (((((....))))) | 49.9 | -26.5
GCAGCGCGAAAGCCCTGC ((((.((....)).)))) | 60.1 | -25.9
GCGTGAGGAAACTCATGC ((.((((....)))).)) | 53.4 | -35.8
GATCCGACCCCGGATC ((((((....)))))) | 54.4 | -42.1
GCAACGGGAAACCGTCAC (..((((....))))..) | 27.1 | -11.2
GATCCTAAGAAGGATC ((((((....)))))) | 48 | -35.3
GGTCGCGAAAGCGTACC ((((((....))).))) | 62 | -21.2
GCTAAGCGAAAGCCTCGC ((.(.((....)).).)) | 29 | -10.7
GTTGAACGAAAGTTGAAC (((.(((....))).))) | 38.1 | -25.9
GATCTATAAATAGATC ((((((....)))))) | 39.9 | -35.4
GTGGTCCGAAAGGACAC (((.(((....)))))) | 53.2 | -12.8
GTCACTCGAAAGAGCGAC (((.(((....))).))) | 51.5 | -43.5
GTTGCAGGAAACTGTGAC ((..(((....)))..)) | 37.9 | -29.9
GATCAGTTGGCTGATC ((((((....)))))) | 54.3 | -43
GATGACCGAAAGGTAATC (((.(((....))).))) | 47.1 | -23.4
GAGAAGGGAAACCTTCTC (((((((....))))))) | 55.5 | -50.6
GTAAGAGCGAAAGCTTAC (((..(((....)))))) | 33.5 | -14.9
GATCTCGCCAGAGATC ((((((....)))))) | 69 | -37.1
GCCAACGAAAGTTGTGGC ((((((....)))..))) | 48.4 | -18.4

Source: the array DNA melting data of Ke et al. (doi:10.1101/2024.01.08.574731)
